Bioassay records (PubChem)
The list is not random: actives were taken first. Their share in the collection is about 5.8%.
IDH1 mut inh: IDH1 R132H (human) inhibition; O75874; IDH1 R132H reductase, diaphorase/resazurin fluorescence, 60 min; inhibition, % at 10 µM; actives 0.18% (n = 70,000); AID 624101; in the data active = inhibition above about 34%; inconclusive = no clear call, values can overlap the other calls; inactive = below about 11%
T cruzi growth-1: T. cruzi proliferation inhibition; inhibition, % at 8.34 µM; AID 624255; actives 5.9% (n = 77,000); T. cruzi beta-gal in NIH3T3, GalScreen luminescence, 90 h;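 active = mean inhibition above about 93%, with at least 55% of replicates each passing it, limit read from the data, passing the limit was not always enough; inconclusive = only one of those two conditions holds; inactive = neither condition holds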
Pf Dd2 growth: P. falciparum Dd2 growth inhibition | AID 1159554 | actives 2.3% (n = 94,000) | activity change, % at 10 µM | SYBR Green, 72 h; active compounds read low; in the data active = activity change below about -80%; inconclusive = no clear call, values can overlap the other calls
KDM4C inh: KDM4C (human) demethylase inhibition | Q9H3R0 | GST-KDM4C 2-372, H3K9me3 peptide, LANCE TR-FRET | inhibition, % at 12.5 µM | actives 0.15% (n = 96,000);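 active = mean replicate inhibition above about 25%, with at least 55% of replicates also reaching it, limit read from the data, passing the limit was not always enough; inconclusive = only one of those two conditions met; inactive = neither condition met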
Target sequence (Q9H3R0 2-372 limits assumed): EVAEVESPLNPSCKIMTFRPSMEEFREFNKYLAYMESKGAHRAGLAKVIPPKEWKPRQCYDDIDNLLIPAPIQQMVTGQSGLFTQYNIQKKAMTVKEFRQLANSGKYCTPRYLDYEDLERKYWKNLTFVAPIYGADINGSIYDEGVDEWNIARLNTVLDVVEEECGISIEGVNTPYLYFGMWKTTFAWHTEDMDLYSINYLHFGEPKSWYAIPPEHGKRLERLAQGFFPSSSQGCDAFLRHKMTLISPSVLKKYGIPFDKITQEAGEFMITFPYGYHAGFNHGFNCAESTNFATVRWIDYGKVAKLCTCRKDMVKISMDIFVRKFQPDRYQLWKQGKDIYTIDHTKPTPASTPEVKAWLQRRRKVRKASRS
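material = GST-tagged GASC-1 (JMJD2C) catalytic fragment, aa 2-372 | amount = enzyme final amount 10 nM | medium = HEPES buffer, pH 7.5, plus ascorbate | also added = H3K9me3 peptide substrate, Fe(II), 2-oxoglutarate | dosing = single dose | times = 30 min demethylation and 1 h detection at room temperature | detection = LANCE TR-FRET | read-out basis = Fall in 671/618 emission ratio as inhibition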
T cruzi growth-2: inhibitors of T. cruzi proliferation; AID 651739; T. cruzi beta-gal in NIH3T3, GalScreen luminescence, 90 h; inhibition, % at 8.35 µM; shares compounds with T cruzi growth-1; actives 72% (n = 5,600);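 active = mean replicate inhibition above about 95% and at least 55% of replicates individually reaching it, limit read from the data; inconclusive = only one of the two criteria is met; inactive = neither criterion is met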
T cruzi growth-3: inhibitors of T. cruzi proliferation; shares compounds with T cruzi growth-1; T. cruzi beta-gal in NIH3T3, GalScreen luminescence, 90 h; inhibition, % at 2.09 µM; actives 21% (n = 5,600);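 active = mean inhibition above about 95%, with at least 55% of replicates also reaching it, limit read from the data; inconclusive = meets just one of the two conditions; inactive = meets neither condition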
3T3 cytotox: kills mouse NIH/3T3 fibroblasts | shares compounds with T cruzi growth-1 | NIH/3T3 viability, CellTiter-Glo ATP luminescence, 90 h | cytotoxicity (signal decrease), % at 8.35 µM | actives 14% (n = 5,600);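 active = mean signal decrease across replicates above about 35% based on untreated-well scatter, with enough replicates individually passing, limit read from the data; inconclusive = no rule stated though some were filed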
3T3 cytotox 2: cytotoxicity in mouse NIH/3T3 fibroblasts; shares compounds with T cruzi growth-1; NIH/3T3 viability, CellTiter-Glo ATP luminescence, 90 h; inhibition, % at 24.9 µM; actives 56% (n = 5,600); AID 651744;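 active = mean loss of cell viability signal at or above a set limit, and enough replicates individually reaching it; inconclusive = meets only the mean limit or only the replicate share; inactive = meets neither condition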
Of the large screens only hits and unclear results are named; the others gave an inactive call (follow-up assays come after a bar, where shown); ! = not confirmed by another sample.

CCCOc1ccc(-c2nc(SCC(N)=O)n[nH]2)cc1	none (no result: T cruzi growth-1, Pf Dd2 growth, KDM4C inh)
O=C(C[C@@H]1C[C@H]2c3cc(NS(=O)(=O)c4ccc(F)cc4)ccc3O[C@H]2[C@@H](CO)O1)N1CCc2ccccc2C1	T cruzi growth-1 117 | T cruzi growth-2 inactive | T cruzi growth-3 inactive | 3T3 cytotox inactive | 3T3 cytotox 2 inactive
O=C(CSc1nnnn1-c1cccc(C(=O)O)c1)Nc1ccccc1F	none (no result: T cruzi growth-1, Pf Dd2 growth, KDM4C inh)
O=C(Nc1cccc(F)c1)N1CCCCN2[C@H](C1)[C@H](c1ccc(C#Cc3ccccc3)cc1)[C@@H]2CO	T cruzi growth-1 100.0 (no result: IDH1 mut inh) | T cruzi growth-2 101.5 | T cruzi growth-3 inconclusive | 3T3 cytotox inactive | 3T3 cytotox 2 37.9
CCCNC(=O)N1[C@@H](CO)[C@H](c2ccccc2)[C@@H]1CNC(=O)c1ccccc1	T cruzi growth-1 inconclusive (no result: IDH1 mut inh) | T cruzi growth-2 inactive | T cruzi growth-3 inactive | 3T3 cytotox inactive | 3T3 cytotox 2 inactive
COc1cc(-c2nnc(SCC(=O)c3ccccc3)n2-c2ccccc2)cc(OC)c1OC	none (no result: T cruzi growth-1, Pf Dd2 growth, KDM4C inh)
Cc1ccc(S(=O)(=O)N(C)C[C@H]2Oc3cc(-c4cccc(F)c4)ccc3S(=O)(=O)N([C@@H](C)CO)C[C@H]2C)cc1	T cruzi growth-1 118.8 | T cruzi growth-2 102.9 | T cruzi growth-3 inconclusive | 3T3 cytotox inactive | 3T3 cytotox 2 48.6
Cc1cccc(OC(=O)C(Cc2ccccc2)N2C(=O)C3C4CCC(C4)C3C2=O)c1C (stereo unspecified)	none (no result: T cruzi growth-1, Pf Dd2 growth, KDM4C inh)
CCn1c2ccccc2c2cc(NC(=O)CCCN3C(=O)c4ccccc4C3=O)ccc21	none (no result: T cruzi growth-1, Pf Dd2 growth, KDM4C inh)
C[C@@H]1CN([C@@H](C)CO)C(=O)c2cccc(N(C)C)c2O[C@@H]1CN(C)Cc1ccc(C(=O)Nc2ccccc2N)cc1	T cruzi growth-1 113.1, Pf Dd2 growth -81.8 (no result: IDH1 mut inh, KDM4C inh) | T cruzi growth-2 103.8 | T cruzi growth-3 inactive | 3T3 cytotox inactive | 3T3 cytotox 2 72.9
C[C@@H]1CN([C@@H](C)CO)C(=O)c2cc(NC(=O)Nc3ccc4c(c3)OCO4)ccc2O[C@@H](C)CCCCO[C@H]1CN(C)C(=O)C1CCCCC1	none (no result: IDH1 mut inh)
CCS(=O)(=O)N1CCCCN2[C@@H](CO)[C@@H](c3ccc(-c4ccccc4F)cc3)[C@@H]2C1	T cruzi growth-1 106 (no result: IDH1 mut inh) | T cruzi growth-2 inactive | T cruzi growth-3 inactive | 3T3 cytotox inactive | 3T3 cytotox 2 57
C[C@@H]1CCCCO[C@@H](CN(C)Cc2ccc(C(F)(F)F)cc2)[C@H](C)CN([C@@H](C)CO)C(=O)c2cc(NC(=O)C3CCCCC3)ccc2O1	T cruzi growth-1 114 | T cruzi growth-2 102 | T cruzi growth-3 112 | 3T3 cytotox inactive | 3T3 cytotox 2 inactive
C=CC(C)(O)CC(/C=C(\C)CC(/C=C(\C)CCC=C(C)C)OC(C)=O)OC(C)=O (stereo unspecified)	none (no result: T cruzi growth-1, Pf Dd2 growth, KDM4C inh)
C/C=C/c1ccc2c(c1)O[C@H](CN(C)C(=O)Nc1ccc(F)cc1)[C@H](C)CN([C@H](C)CO)S2(=O)=O	none
CC(=O)OC1=C(C(=O)c2ccccc2)N(C)S(=O)(=O)c2ccccc21	none (no result: T cruzi growth-1, Pf Dd2 growth, KDM4C inh)
C[C@H](CO)N1C[C@H](C)[C@H](CN(C)S(=O)(=O)c2ccc(Cl)cc2)Oc2c(NC(=O)CCCCCC(=O)Nc3ccccc3N)cccc2C1=O	T cruzi growth-1 106.2, Pf Dd2 growth -81.0 (no result: IDH1 mut inh) | T cruzi growth-2 113.7 | T cruzi growth-3 inactive | 3T3 cytotox inactive | 3T3 cytotox 2 inactive
COCC#Cc1ccc([C@H]2[C@@H](CO)N3CCCCN(S(=O)(=O)c4cccc(OC)c4)C[C@@H]23)cc1	none (no result: IDH1 mut inh)
C[C@@H]1CN([C@H](C)CO)S(=O)(=O)c2ccc(-c3ccc(C#N)cc3)cc2O[C@H]1CN(C)C(=O)Nc1cc(F)ccc1F	T cruzi growth-1 109.4! (no result: IDH1 mut inh) | T cruzi growth-2 inactive | T cruzi growth-3 inactive | 3T3 cytotox 80.7 | 3T3 cytotox 2 83.0
O=C(C[C@H]1CC[C@@H]2[C@H](COC[C@@H](O)CN2Cc2ccccc2)O1)N[C@@H]1CCN(Cc2ccccc2)C1	none (no result: IDH1 mut inh)
CCn1c(O)c(/C=C2/C=CC=N2)c(=O)[nH]c1=S	none (no result: T cruzi growth-1, Pf Dd2 growth, KDM4C inh)
CN(C)C(=O)c1ccc(-c2ccc3c(c2)[C@@H]2[C@@H](CCN2C(=O)c2ccccc2F)[C@H](CO)N3)cc1	none (no result: IDH1 mut inh)
C[C@@H]1CCCCO[C@H](CN(C)S(=O)(=O)c2ccc(Cl)cc2)[C@H](C)CN([C@H](C)CO)C(=O)c2cc(NC(=O)CCC(F)(F)F)ccc2O1	T cruzi growth-1 99 (no result: IDH1 mut inh) | T cruzi growth-2 106 | T cruzi growth-3 inactive | 3T3 cytotox inactive | 3T3 cytotox 2 30
